Experimental data: ChEMBL document CHEMBL1157842, “Novel derivatives of 1,3,4-oxadiazoles are potent mitostatic agents featuring strong microtubule depolymerizing activity in the sea urchin embryo and cell culture assays” (Eur J Med Chem, 2010)
Active and inactive are the calls of the source.

Key:
Bos taurus = organism: Bos taurus; experiment: Inhibition of purified bovine brain tubulin polymerization at 10 uM after 1 hr by VEC-DIC microscopic analysis
Outline: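 Bovine brain tubulin (1.2 mg/mL) in BRB80 (80 mM PIPES pH 6.8, 1 mM MgCl₂, 1 mM EGTA) was polymerized with 10% DMSO and 0.5 mM GTP. It was then incubated 1 h at 37 °C with compound, using 0.6% DMSO as negative control. Microtubule assembly was scored by VEC-DIC video microscopy.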

Paracentrotus lividus [1] = experiment: Antimitotic activity against Paracentrotus lividus embryo assessed as cleavage arrest after 10 to 15 mins fertilization 45 to 60 mins before first mitotic cycle completeion; type: functional, organism-based
Outline: (§1)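 Paracentrotus lividus embryos, gametes obtained by intracoelomic 0.5 M KCl injection. Fertilized eggs ([…] post-fertilization, 45–60 min before first mitosis) were exposed to 2-fold decreasing concentrations, at up to 3000 embryos/mL in filtered sea water at room temperature. Stocks were 5 mM in 95% EtOH or 5–10 mM in DMSO, diluted 10-fold with 95% EtOH. Read-out was scored at 2.5–6 h: threshold concentration for cleavage alteration or full mitotic arrest. Duplicate measurements.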

[2] = Inhibition of tubulin polymerization at 10 uM
Paracentrotus lividus [3] = experiment: Antiproliferative activity against Paracentrotus lividus embryo assessed as cleavage alteration after 10 to 15 mins fertilization 45 to 60 mins before first mitotic cycle completeion; type: functional, organism-based; outline: as §1
A549 [4] = experiment: Induction of microtubule disruption in human A549 cells at 25 uM after 8 hrs by indirect immunofluorescence microscopic analysis; type: functional, cell-based
Outline: (§2)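 A549 cells on glass coverslips (2 × 10⁴ per coverslip) exposed 8 h at 37 °C, 5% CO₂, with 0.6% DMSO as negative control. Fixed cells were stained with mouse anti-α-tubulin (1:400) and Alexa Fluor 488 goat anti-mouse IgG (1:200). Microtubule network examined by fluorescence microscopy.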

A549 [5] = experiment: Cytotoxicity against human A549 cells after 24 hrs by MTT assay; type: functional, cell-based; conditions: A549, 24 h
Outline: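 A549 cells in DMEM/10% FBS at 3 × 10³ cells/well, treated 24 h (8 wells per concentration), with 0.4% DMSO as control. MTT (final 0.5 mg/mL) was added for the last 2 h and formazan dissolved in DMSO containing 10% SDS/0.6% acetic acid. OD read at 590 nm (690 nm reference). Three repeats; IC50 from sigmoidal fit.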

Paracentrotus lividus [6] = experiment: Cytotoxicity against Paracentrotus lividus embryo assessed as embryo spinning after 9 to 12 hrs fertilization and 0.5 to 20 hrs treatment; type: functional, organism-based
Outline: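 Paracentrotus lividus free-swimming blastulae treated just after hatching (9–12 h post-fertilization). Behavior was monitored by light microscopy and embryo spinning scored as threshold concentration. Embryos were held in filtered sea water at room temperature with paddle agitation. Compound stocks were in 95% EtOH or DMSO diluted in EtOH; maximal tolerated final DMSO 0.05%, EtOH 1%.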

A549 [7] = experiment: Induction of microtubule disruption in human A549 cells at 5 uM after 8 hrs by indirect immunofluorescence microscopic analysis; type: functional, cell-based; outline: as §2
A549 [8] = experiment: Cell cycle arrest in human A549 cells assessed as accumulation at G2/M phase after 24 hrs using propidium iodide staining by flow cytometry; type: functional, cell-based
Outline: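 A549 cells seeded at 5 × 10⁵ per 50 mm dish and treated 24 h, with 0.4% DMSO as negative control. Cells were trypsinized, fixed in 70% ethanol at −20 °C, then treated with RNase 1 mg/mL for 30 min at 37 °C and propidium iodide for 30 min at 37 °C. DNA content of 10000 cells measured by flow cytometry; EC50 for G2/M accumulation.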

Paracentrotus lividus [9] = experiment: Toxicity in Paracentrotus lividus embryo assessed as mortality at => 1 uM after 9 to 12 hrs fertilization; type: organism-based; conditions: in vivo
A549 [10] = experiment: Induction of microtubule disruption in human A549 cells at 20 uM after 8 hrs by indirect immunofluorescence microscopic analysis; type: functional, cell-based
[11] = Homo sapiens, A549, 24 h, read-out: EC50

Row | Structure (SMILES) | EC50 (Paracentrotus lividus [1]) | EC50 (Paracentrotus lividus [3]) | EC50 (Paracentrotus lividus [6]) | also measured
1 | Nc1ccccc1-c1nnc(Nc2ccc3c(c2)OCO3)o1 | 10 nM | 1 nM | 1000 nM | Activity (Bos taurus): Active; Activity [2]: Active; Activity (A549 [4]): Active; IC50 (A549 [5]): 3000 nM; Activity (A549 [7]): inactive; EC50 (A549 [8]; [11]): 8550 nM
2 | Cn1ncc(NCc2cccnc2)c1-c1nnc(Nc2ccc3c(c2)OCCO3)o1 | 1000 nM | 200 nM | > 2500 nM | –
3 | c1cncc(CNc2csnc2-c2nnc(Nc3ccc4c(c3)OCO4)o2)c1 | 50 nM | 5 nM | 50 nM | –
4 | c1cncc(CNc2csnc2-c2nnc(Nc3ccc4c(c3)OCCO4)o2)c1 | 10 nM | 5 nM | 100 nM | –
5 | COc1cc(N)c(-c2nnc(Nc3ccc4c(c3)OCO4)o2)c(OC)c1 | 200 nM | 50 nM | 1000 nM | –
6 | Nc1cc2c(cc1-c1nnc(Nc3ccc4c(c3)OCO4)o1)OCO2 | 500 nM | 50 nM | 200 nM | –
7 | COc1ccc(/C=C\c2cc(OC)c(OC)c(OC)c2)cc1OP(=O)(O)O [FOSBRETABULIN DISODIUM] | 10 nM | 5 nM | 1000 nM | –
8 | c1ccc(-c2nnc(Nc3ccc4c(c3)OCCO4)o2)c(NCc2ccncc2)c1 | 2 nM | 0.5 nM | 5 nM | Activity (Bos taurus): Active; Activity [2]: Active; IC50 (A549 [5]): 15 nM; Activity (A549 [7]): Active; EC50 (A549 [8]; [11]): 44.5 nM; EC50 (A549 [8]; a549): Dose-dependent effect
9 | c1ccc(-c2nnc(Nc3ccc4c(c3)OCCO4)o2)c(NCc2ccns2)c1 | 5000 nM | 2000 nM | 5000 nM | –
10 | c1cc(CNc2csnc2-c2nnc(Nc3ccc4c(c3)OCCO4)o2)ccn1 | 5 nM | 2 nM | 100 nM | Activity (Bos taurus): Active; Activity [2]: Active; IC50 (A549 [5]): 53.5 nM; Activity (A549 [7]): Active; EC50 (A549 [8]; [11]): 63 nM; EC50 (A549 [8]; a549): Dose-dependent effect
11 | Nc1[nH]ncc1-c1nnc(Nc2ccc3c(c2)OCO3)o1 | > 20000 nM | > 20000 nM | > 20000 nM | –
12 | Nc1nc2ccccc2cc1-c1nnc(Nc2ccc3c(c2)OCO3)o1 | 2000 nM | 50 nM | > 2000 nM | –
13 | c1cncc(CNc2cn[nH]c2-c2nnc(Nc3ccc4c(c3)OCO4)o2)c1 | > 10000 nM | 1000 nM | > 10000 nM | –
14 | COc1ccc(/C=C\c2cc(OC)c3c(c2)OCO3)cc1O [Combretastatin A-2] | 10 nM | 2 nM | 50 nM | –
15 | Nc1ccccc1-c1nnc(Nc2ccc3c(c2)OCCO3)o1 | 20 nM | 1 nM | 100 nM | Activity (Bos taurus): Active; Activity [2]: Active; Activity (A549 [4]): Active; IC50 (A549 [5]): 1570 nM; Activity (A549 [7]): inactive; EC50 (A549 [8]; [11]): 2820 nM
16 | COc1cc(-c2nnc(Nc3ccc4c(c3)OCO4)o2)cc(OC)c1OC | 1000 nM | 400 nM | > 5000 nM | Activity (Paracentrotus lividus [9]): Toxic
17 | c1ccc(-c2nnc(Nc3ccc4c(c3)OCO4)o2)c(NCc2ccncc2)c1 | 2 nM | 0.5 nM | 5 nM | –
18 | c1cncc(CNc2cn[nH]c2-c2nnc(Nc3ccc4c(c3)OCCO4)o2)c1 | > 10000 nM | 1000 nM | > 10000 nM | –
19 | Nc1csnc1-c1nnc(Nc2ccc(Cl)cc2)o1 | 500 nM | 200 nM | 500 nM | –
20 | CS(=O)(=O)c1ccc(Nc2nnc(-c3ccccc3N)o2)cc1 | > 4000 nM | 4000 nM | > 5000 nM | –
21 | c1cncc(CNc2ccccc2-c2nnc(Nc3ccc4c(c3)OCCO4)o2)c1 | 5 nM | 1 nM | 5 nM | –
22 | COc1cc([C@@H]2c3cc4c(cc3[C@H](O)[C@H]3COC(=O)[C@H]23)OCO4)cc(OC)c1OC [PODOFILOX] | 50 nM | 20 nM | 500 nM | –
23 | Nc1csnc1-c1nnc(Nc2ccc3c(c2)OCO3)o1 | 4000 nM | 500 nM | > 5000 nM | Activity (A549 [10]): inactive; IC50 (A549 [5]): > 20000 nM; EC50 (A549 [8]; [11]): > 20000 nM
24 | Clc1ccc(Nc2nnc(-c3nscc3NCc3cccnc3)o2)cc1 | 2000 nM | 500 nM | > 2500 nM | –
25 | COc1ccc(-c2nnc(Nc3ccc4c(c3)OCCO4)o2)c(N)c1 | 100 nM | 25 nM | 200 nM | –
26 | c1cncc(CNc2ccccc2-c2nnc(Nc3ccc4c(c3)OCO4)o2)c1 | 5 nM | 1 nM | 5 nM | –
27 | COC(=O)Nc1nc2cc(C(=O)c3cccs3)ccc2[nH]1 [NOCODAZOLE] | 10 nM | 5 nM | 100 nM | IC50 (A549 [5]): 36.6 nM; EC50 (A549 [8]; [11]): 106 nM
28 | c1cc(CNc2csnc2-c2nnc(Nc3ccc4c(c3)OCO4)o2)ccn1 | 5 nM | 2 nM | 20 nM | –
